Data set [1] concerns Ribosome. As to the kind of experiment: Induction of ribosome to readthrough in-frame UGA codon of renilla/firefly PCDH15 R245X nonsense mutant gene transfected in rabbit reticulocyte assessed as reduction in overall translation at 5 to 20 uM […] dual-luciferase reporter gene assay. The format is subcellular. Conditions: Oryctolagus cuniculus. A general note: Reporter assays use an easily measured gene product as a stand-in for the process of interest.

Data set [2] has as its system Ribosome. Briefly: Induction of ribosome to readthrough in-frame UGA codon of renilla/firefly CFTR G542X nonsense mutant gene transfected in rabbit reticulocyte assessed as reduction in overall translation at 5 to 20 uM […] dual-luciferase reporter gene assay. Type of data set: subcellular. Conditions: Oryctolagus cuniculus.
Data set [3] concerns Ribosome. As to the kind of experiment: Induction of ribosome to readthrough in-frame UGA codon of renilla/firefly CFTR W1282X nonsense mutant gene transfected in rabbit reticulocyte assessed as reduction in overall translation at 5 to 20 uM […] dual-luciferase reporter gene assay. The format is subcellular. The following applies: Oryctolagus cuniculus.
Data set [4] relates to Ribosome. Briefly: Induction of ribosome to readthrough in-frame UGA codon associated with renilla/firefly dystrophin R3381X nonsense mutant gene transfected in rabbit reticulocyte assessed as reduction in overall translation at 5 to 20 uM […] dual-luciferase reporter gene assay. The format is subcellular. The following applies: Oryctolagus cuniculus.
The test system of data set [5] is Ribosome. As to the kind of experiment: Induction of ribosome to readthrough in-frame UAG codon of renilla/firefly IDUA Q70X nonsense mutant gene transfected in rabbit reticulocyte assessed as reduction in overall translation at 5 to 20 uM […] dual-luciferase reporter gene assay. Type of data set: subcellular. The following applies: Oryctolagus cuniculus.
The subject of data set [6] is Ribosome. Briefly: Induction of ribosome to readthrough in-frame UGA codon of renilla/firefly PCDH15 R3X nonsense mutant gene transfected in HEK293 cells assessed as reduction in overall translation at 1 to 2 mM after 6 hrs dual-luciferase reporter gene assay. Conditions: Homo sapiens. The format is subcellular.
Data set [7] has as its system Ribosome. Briefly: Induction of ribosome to readthrough in-frame UAG codon of renilla/firefly IDUA Q70X nonsense mutant gene transfected in HEK293 cells assessed as reduction in overall translation at 1 to 2 mM after 6 hrs dual-luciferase reporter gene assay. The format is subcellular. Conditions: Homo sapiens.
The test system of data set [8] is Ribosome. As to the kind of experiment: Induction of ribosome to readthrough in-frame UGA codon of renilla/firefly CFTR W1282X nonsense mutant gene transfected in HEK293 cells assessed as reduction in overall translation at 1 to 2 mM after 6 hrs dual-luciferase reporter gene assay. Type of data set: subcellular. Conditions: Homo sapiens.
The nature of data set [9]: (§1) Cytotoxicity against HEK293 cells after 48 hrs by XTT assay. The following applies: human, HEK293 cells; read-out: LC50. Type of data set: cell-based. In a few lines: (§2)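 HEK-293 cells seeded overnight at 5000 cells/well in DMEM with 10% FBS, 1% pen/strep and 1% glutamine. Medium then replaced with antibiotic-free medium, aminoglycoside added at a range of concentrations, and cells incubated 48 h. Read-out by O.D. on a plate reader. Viability is the ratio of living cells treated vs untreated. LC50 fitted from concentration–response curves of at least two independent experiments. Concentrations are given as free amine.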
In general terms: Formazan colour is commonly taken as a measure of viable cells.

The target of the next data set is Bacterial 70S ribosome. As to the kind of experiment: Inhibition of ribosomal activity in Escherichia coli strain B assessed as inhibition of translation after 60 mins by coupled transcription/translation assay. Type of data set: subcellular. In a few lines: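 E. coli S30 extract for circular DNA, with pBESTluc plasmid as template. Reactions containing varying aminoglycoside concentrations incubated at 37 °C for 60 min, chilled on ice 5 min, then diluted in tris-phosphate buffer (25 mM, pH 7.8) with DTT, chelator, glycerol, Triton X-100 and BSA. Luciferase luminescence read immediately after reagent addition. IC50 fitted from at least two independent experiments.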

Data set [10] in a line: Inhibition of ribosomal activity in Spodoptera frugiperda Sf21 cells assessed as inhibition of translation after 60 mins by fluorescence assay. Type of data set: subcellular, Ribosome.
The next data set concerns Escherichia coli. Briefly: Antibacterial activity against Escherichia coli R477-100 by double-microdilution method. Type of data set: functional. A digest of the protocol:
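MIC by two-fold broth microdilution following NCCLS guidance; tested compound started at 384 µg/mL. Each run done in triplicate, with consistent results across three separate experiments.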
(In general: Dilution methods test growth across graded concentrations, often in twofold steps.)

Another data set relates to Bacillus subtilis. Briefly: Antibacterial activity against Bacillus subtilis ATCC 6633 by double-microdilution method. The format is functional. In a few lines: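 MIC determined by double-microdilution per NCCLS against Gram-positive B. subtilis ATCC-6633, starting at 384 µg/mL of compound. Run in triplicate (footnote says duplicates); analogous results in three separate experiments.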

Data set [11] in a line: Ratio of gentamicin to compound antitranslational activity against prokaryotic ribosome-mediated translation. The format is subcellular.
Data set [12] in a line: Ratio of paromomycin to compound antitranslational activity against prokaryotic ribosome-mediated translation. Type of data set: subcellular.
Data set [13] relates to Ribosome. Briefly: Induction of ribosome to readthrough in-frame UGA codon of renilla/firefly PCDH15 R3X nonsense mutant gene transfected in rabbit reticulocyte assessed as reduction in overall translation at 5 to 20 uM […] dual-luciferase reporter gene assay. Conditions: Oryctolagus cuniculus. Type of data set: subcellular.
The test system of data set [14] is Ribosome. As to the kind of experiment: Induction of ribosome to readthrough in-frame renilla/firefly TGA codon transfected in rabbit reticulocyte at 200 to 600 uM after 16 hrs dual-luciferase reporter gene assay. Type of data set: subcellular. The following applies: Oryctolagus cuniculus.
Data set [15] deals with Ribosome. Briefly: Induction of ribosome to readthrough in-frame renilla/firefly TGA codon transfected in rabbit reticulocyte at 5 to 20 uM after 16 hrs dual-luciferase reporter gene assay. The format is subcellular. The following applies: Oryctolagus cuniculus.
Data set [16] has as its system HEK293. Briefly: Ratio of geneticin to compound activity for induction of ribosome to readthrough in-frame UGA codon of renilla/firefly CFTR W1282X nonsense mutant gene transfected in HEK293 cells at 0.1 to 0.7 mM after 6 hrs dual-luciferase reporter gene assay. The format is subcellular. Conditions: Homo sapiens.
In data set [17] the test system is HEK293. Briefly: Ratio of compound LC50 to gentamicin LC50 for HEK293 cells. The format is ADME, cell-based. The following applies: human. A digest of the protocol:
(§3)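 HEK-293 cells seeded 5000/well overnight in DMEM with 10% FBS, 1% pen/strep, 1% glutamine; medium replaced without antibiotics, aminoglycosides added at varying concentrations for 48 h; OD read on plate reader. Viability as living cells treated versus untreated; LC50 from concentration–response fits of at least two independent experiments; ratios relative to reference drug LC50.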

The nature of data set [18]: Ratio of compound LC50 to geneticin LC50 for HEK293 cells. Type of data set: ADME, cell-based. Conditions: human. A digest of the protocol:
as §3

Data set [19] relates to HEK293. Described as §1. Type of data set: cell-based. The following applies: human, hek293, 48 h; read-out: LC50 (the source's name). In a few lines: as §2
The nature of data set [20]: Cytotoxicity against HDF after 72 hrs by XTT assay. Type of data set: cell-based. The following applies: human. A digest of the protocol:
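Primary human dermal fibroblasts isolated from adult skin. Handled as in the HEK-293 protocol (overnight seeding, antibiotic-free medium, range of aminoglycoside concentrations), but exposed for 72 h. Viability is the ratio of treated to untreated living cells by O.D. LC50 fitted from concentration–response curves of at least two independent experiments.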

The source of these data is ChEMBL document CHEMBL1165913, “Repairing faulty genes by aminoglycosides: development of new derivatives of geneticin (G418) with enhanced suppression of diseases-causing nonsense mutations” (Bioorg Med Chem, 2010).

pIC50: −log10 of the molar value. Converted amounts (≈) assume the structure as drawn. The source made the active and inactive calls. The rule behind the calls is not given here. Bounds are passed on as bounds.

In general, inhibition refers to the drop in the measured response relative to a control, in per cent. As usually defined, the pIC50 is −log10 of the IC50, conventionally taken in molar units. For orientation: MIC means the lowest concentration that inhibits growth of the organism. As to `NCC[C@H](O)C(=O)N[C@@H]1C[C@H](N)[C@@H](O[C@H]2O[C@H](CO)[C@@H](O)[C@H](O)[C@H]2N)[C@H](O[C@@H]2O[C@H](CN)[C@@H](O)[C@H]2O)[C@H]1O`, the inhibition in the data set with Ribosome [1], with Ribosome [2], in the data set on Ribosome [3], in the data set with Ribosome [4], in the data set with Ribosome [5] and in the data set with Ribosome [13] was 10% each time. The inhibition entry in the data set with Ribosome [6], with Ribosome [7] and with Ribosome [8] was “Active” throughout. In addition, the CC50 at 48 h in data set [9] turned out to be 6100 µM. The pIC50 is 6.80 on Bacterial 70S ribosome and 4.62 in data set [10]. Further, the MIC against Escherichia coli worked out at 588 µM (≈ 327 µg/mL); with Bacillus subtilis, 70 µM (≈ 38.9 µg/mL). In addition, the Ratio in data set [11] and in data set [12] was 10 in each case.

As to `NCC[C@H](O)C(=O)N[C@@H]1C[C@H](N)[C@@H](O[C@H]2O[C@H](CO)[C@@H](O)[C@H](O)[C@H]2N)[C@H](O)[C@H]1O`, the outcome with Ribosome [14] and with Ribosome [15] was Active.

For the compound `C[C@H](O)[C@H]1O[C@H](O[C@H]2[C@H](O[C@@H]3O[C@H](CN)[C@@H](O)[C@H]3O)[C@@H](O)[C@H](NC(=O)[C@@H](O)CCN)C[C@@H]2N)[C@H](N)[C@@H](O)[C@@H]1O`, the inhibition in the data set on Ribosome [1], with Ribosome [2], in the data set with Ribosome [3], in the data set on Ribosome [4], with Ribosome [5] and in the data set with Ribosome [13] was 50% each time. The inhibition entry with Ribosome [6], in the data set with Ribosome [7] and in the data set with Ribosome [8] was “Active” throughout. In addition, the results for the Ratio in the data set with HEK293 [16] and in the data set with HEK293 [17] were 2 and 2.8, respectively. Also, in data set [9], the CC50 at 48 h amounted to 7000 µM. The selectivity ratio in [18] was found to be 5. The pIC50 is 6.01 at Bacterial 70S ribosome and 5.55 in [10]. For the same compound, the figures for the MIC against Escherichia coli and against Bacillus subtilis were 556 µM (≈ 317 µg/mL) and 70 µM (≈ 39.9 µg/mL), respectively.

With `C[C@H](O)[C@H]1O[C@H](O[C@H]2[C@H](O)[C@@H](O)[C@H](N)C[C@@H]2N)[C@H](N)[C@@H](O)[C@@H]1O`, the outcome in the data set on Ribosome [14] and with Ribosome [15] was Active.

Regarding `C[C@H](O)[C@H]1O[C@H](O[C@H]2[C@H](O)[C@@H](O)[C@H](NC(=O)[C@@H](O)CCN)C[C@@H]2N)[C@H](N)[C@@H](O)[C@@H]1O`, in the data set on Ribosome [15], the outcome was Active.

In the case of `NC[C@H]1O[C@@H](O[C@@H]2[C@@H](O)[C@H](N)C[C@H](N)[C@H]2O[C@H]2O[C@H](CO)[C@@H](O)[C@H](O)[C@H]2N)[C@H](O)[C@@H]1O`, the inhibition in the data set on Ribosome [1], in the data set on Ribosome [2], in the data set with Ribosome [3], in the data set on Ribosome [4], in the data set on Ribosome [5] and with Ribosome [13] was 10% each time. The CC50 at 48 h in data set [9] amounted to 21400 µM. The pIC50 on Bacterial 70S ribosome is 6.34; in [10] it was 4.51. The results for the MIC against Escherichia coli and in the data set with Bacillus subtilis were 790 µM (≈ 359 µg/mL) and 100 µM (≈ 45.4 µg/mL), respectively. Also, the Ratio in [11] and in [12] was 10 throughout.

In the case of GENTAMICIN [listing 1 of 2 here], the MIC against Escherichia coli was 6 µM; against Bacillus subtilis it was below 0.75 µM.

As for `C[C@H](O)[C@H]1O[C@H](O[C@H]2[C@H](O[C@@H]3O[C@H](CN)[C@@H](O)[C@H]3O)[C@@H](O)[C@H](N)C[C@@H]2N)[C@H](N)[C@@H](O)[C@@H]1O`, the inhibition with Ribosome [1], in the data set on Ribosome [2], in the data set on Ribosome [3], in the data set on Ribosome [4], in the data set on Ribosome [5] and with Ribosome [13] was 10% throughout. Moreover, in data set [9], the CC50 at 48 h was 25800 µM. For the same compound, the pIC50 at Bacterial 70S ribosome was 5.95. In the data set with Bacillus subtilis, this compound returned a minimal inhibitory concentration (MIC) of 42 µM (≈ 19.7 µg/mL).

Take GENTAMICIN [listing 2 of 2 here]: the CC50 in the data set with HEK293 [19] came to 2500 µM; in data set [20] (hdf, 72 h, read-out: LC50 (the source's name)), 3800 µM. Further, the pIC50 is 7.55 at Bacterial 70S ribosome and 4.21 in data set [10].

As for `CN[C@@H]1[C@@H](O)[C@@H](O[C@@H]2[C@@H](O)[C@H](O[C@H]3O[C@H]([C@@H](C)O)[C@@H](O)[C@H](O)[C@H]3N)[C@@H](N)C[C@H]2N)OC[C@]1(C)O` [GENETICIN], the CC50 at 48 h in data set [9] was 1300 µM. Also, the CC50 at 72 h in [20] (HDF cells, read-out: LC50) turned out to be 2000 µM. Also, the pIC50 on Bacterial 70S ribosome was 8.05. For the same compound, the results for the MIC in the data set with Escherichia coli and against Bacillus subtilis were 9 µM (≈ 4.47 µg/mL) and below 1.25 µM, respectively.

`N[C@H]1[C@@H](O[C@H]2[C@H](O)[C@@H](O)[C@H](N)C[C@@H]2N)O[C@H](CO)[C@@H](O)[C@@H]1O`: the outcome in the data set with Ribosome [14] and in the data set on Ribosome [15] was Active.
